Source: ChEMBL document CHEMBL3259611, “Suppression of inflammatory responses by handelin, a guaianolide dimer from Chrysanthemum boreale, via downregulation of NF-κB signaling and pro-inflammatory cytokine production” (J Nat Prod, 2014)
Activity calls are given as the source filed them. No cut-off for these calls is given here.

Assays:
RAW264.7 [1] = experiment: Antiinflammatory activity in mouse RAW264.7 cells assessed as inhibition of LPS-induced nitric oxide production administered 30 mins prior to LPS challenge measured after 20 hrs by Griess assay; format: functional, cell-based
Method in brief: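 RAW 264.7 cells at 3 × 10^5 cells/mL in phenol red-free 10% FBS DMEM, pretreated for 30 min, then given 1 μg/mL LPS for 20 h. Nitrite in the medium was read by Griess reaction at 540 nm against a sodium nitrite standard curve. % inhibition was calculated versus vehicle control, and IC50 by nonlinear regression. Mean ± SD of triplicates.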

[2] = Cytotoxicity against mouse RAW264.7 cells assessed as cell viability at 40 uM after 4 hrs by MTT assay relative to control; format: cell-based; details: read-out: Activity
Method in brief: (§1)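 RAW 264.7 cells plated at 3 × 10^5 cells/mL in phenol red-free 10% FBS–DMEM, incubated 24 h, then treated with compound plus 1 μg/mL LPS for 20 h. After the Griess step, MTT was added (final 500 μg/mL) for 4 h at 37 °C. Formazan dissolved in DMSO, A570 read; survival taken relative to control; triplicate.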

RAW264.7 [3] = experiment: Antiinflammatory activity in mouse RAW264.7 cells assessed as inhibition of LPS-induced iNOS mRNA expression at 20 uM after 5 hrs by RT-PCR analysis relative to control; format: functional
Method in brief: (§2)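 RAW 264.7 cells exposed to 1 μg/mL LPS with or without compound for 5 h. Total RNA was analysed by RT-PCR: 25−30 cycles with annealing at 55 °C. Products were separated on 2% agarose gel with SYBR-Safe staining. Experiments in triplicate.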

[4] = Cytotoxicity against mouse RAW264.7 cells assessed as cell survival at 20 uM after 4 hrs by MTT assay relative to control; format: cell-based; details: read-out: Survival; method in brief: as §1
[5] = target: Transcription factor p65 (Mus musculus) (UniProt Q04207); experiment: Inhibition of LPS-induced NF-kappaB p65 binding to DNA in mouse RAW264.7 cells at 10 to 40 uM after 1.5 hrs by spectrophotometry; format: cell-based
JNK1/JNK2 (Mus musculus) = JNK1/JNK2 (Mus musculus) (UniProt Q91Y86+Q9WTU6); experiment: Inhibition LPS-induced JNK1/2 phosphorylation at Thr183/[…] in mouse RAW264.7 cells at 10 uM administered 30 mins prior to LPS challenge measured after 30 mins by Western blotting analysis; format: cell-based
Method in brief: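 RAW 264.7 cells pretreated with compound for 30 min, then stimulated with LPS for 30 min. Protein extracts were Western blotted for phosphorylated ERK and JNK (SDS-PAGE, PVDF, ECL detection).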

Rattus norvegicus = experiment: Antiinflammatory activity in rat paw edema model assessed as inhibition of carrageenan-induced COX2 protein expression in paw tissue at 20 mg/kg, po administered 30 mins prior to carrageenan challenge measured after 6 hrs by Western blotting analysis relative to vehicle-treated control; format: functional, organism-based; set-up: dose 20 mg/kg
Method in brief: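 SD rats received compound orally in 0.5% CMC-Na 30 min before subplantar injection of 0.1 mL 1% carrageenan in saline. Paws were removed at 6 h, homogenized, and iNOS, COX-2 and IL-1β were assessed by Western blot. Triplicate, representative of three experiments.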

Mus musculus [6] = experiment: Antiinflammatory activity in ICR mouse ear edema model assessed as inhibition of TPA-induced COX2 protein expression in ear tissue at 10 to 20 mg/kg, po administered 30 mins prior to TPA challenge measured after 4 hrs by Western blotting analysis relative to vehicle-treated control; format: functional, organism-based
Method in brief: (§3)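 ICR mice (male, 18−20 g, 5 weeks old) dosed orally 30 min before TPA (1.0 μg in 20 μL acetone) was applied to inner and outer surfaces of the right ear. Killed by cervical dislocation after 4 h. Edema taken as the weight of a 5 mm punch biopsy of the right ear over the left. Ear homogenates were Western blotted for iNOS, COX-2 and IL-1β.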

Mus musculus [7] = experiment: Antiinflammatory activity in ICR mouse ear edema model assessed as inhibition of TPA-induced IL-1beta protein expression in ear tissue at 10 to 20 mg/kg, po administered 30 mins prior to TPA challenge measured after 4 hrs by Western blotting analysis relative to vehicle-treated control; format: functional, organism-based; method in brief: as §3
RAW264.7 [8] = experiment: Antiinflammatory activity in mouse RAW264.7 cells assessed as inhibition of LPS-induced COX2 protein expression at 10 uM after 16 hrs by Western blotting analysis relative to control; format: functional
Method in brief: (§4)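 RAW 264.7 cells given LPS (1 μg/mL) with or without compound for 16 h. Cell lysates were Western blotted for iNOS and COX-2 (6−15% SDS-PAGE, PVDF, ECL detection). Performed in triplicate.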

RAW264.7 [9] = experiment: Antiinflammatory activity in mouse RAW264.7 cells assessed as inhibition of LPS-induced COX2 protein expression at 40 uM after 16 hrs by Western blotting analysis relative to control; format: functional; method in brief: as §4
RAW264.7 [10] = experiment: Antiinflammatory activity in mouse RAW264.7 cells assessed as inhibition of LPS-induced COX2 mRNA expression at 40 uM after 5 hrs by RT-PCR analysis relative to control; format: functional; method in brief: as §2
RAW264.7 [11] = experiment: Inhibition of LPS-induced NFkappaB transcriptional activity in mouse RAW264.7 cells assessed as […] at 20 uM after 30 mins by Western blotting analysis relative to control; format: cell-based
Method in brief: (§5)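 Macrophages were exposed to compound for 30 min before LPS stimulation, with proteins extracted 30 min later. Nuclear extracts were prepared in Tris/KCl/NP-40 lysis buffer, then 420 mM NaCl buffer, and the cytosolic fraction was kept for IκB-α. Western blot on PVDF with ECL detection. Tests in triplicate; representative of three separate experiments.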

RAW264.7 [12] = experiment: Inhibition of LPS-induced NFkappaB transcriptional activity in mouse RAW264.7 cells assessed as […] at 40 uM after 30 mins by Western blotting analysis relative to control; format: cell-based; method in brief: as §5
RAW264.7 [13] = experiment: Antiinflammatory activity in mouse RAW264.7 cells assessed as inhibition LPS-induced IL-1beta protein expression at 10 uM after 4 hrs by Western blotting analysis; format: functional
Method in brief: (§6)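 RAW 264.7 cells stimulated with LPS (1 μg/mL) with or without compound for 4 h. Lysates were resolved by 6−15% SDS-PAGE and blotted to PVDF. Blocked in 5% milk/PBST, primary antibody overnight at 4 °C, secondary antibody 2 h, detected by ECL. Triplicate, representative of three experiments.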

RAW264.7 [14] = experiment: Antiinflammatory activity in mouse RAW264.7 cells assessed as inhibition LPS-induced TNF-alpha mRNA expression at 20 uM after 4 hrs by RT-PCR analysis relative to control; format: functional
Method in brief: (§7)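 RAW 264.7 cells stimulated with LPS (1 μg/mL) with or without compound for 4 h. Total RNA was isolated and cytokine mRNA was analysed by RT-PCR: 94 °C 4 min, then 25−30 cycles of 94/55/72 °C for 30 s each, then 72 °C 5 min. Products were run on 2% agarose and stained with SYBR-Safe. Triplicate, representative of three experiments.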

RAW264.7 [15] = experiment: Antiinflammatory activity in mouse RAW264.7 cells assessed as inhibition LPS-induced IL-1beta protein expression at 40 uM after 4 hrs by Western blotting analysis; format: functional; method in brief: as §6
RAW264.7 [16] = experiment: Antiinflammatory activity in mouse RAW264.7 cells assessed as inhibition LPS-induced TNF-alpha mRNA expression at 40 uM after 4 hrs by RT-PCR analysis relative to control; format: functional; method in brief: as §7

Chain of JNK1/JNK2 (Mus musculus) (Q91Y86 whole entry, looked up): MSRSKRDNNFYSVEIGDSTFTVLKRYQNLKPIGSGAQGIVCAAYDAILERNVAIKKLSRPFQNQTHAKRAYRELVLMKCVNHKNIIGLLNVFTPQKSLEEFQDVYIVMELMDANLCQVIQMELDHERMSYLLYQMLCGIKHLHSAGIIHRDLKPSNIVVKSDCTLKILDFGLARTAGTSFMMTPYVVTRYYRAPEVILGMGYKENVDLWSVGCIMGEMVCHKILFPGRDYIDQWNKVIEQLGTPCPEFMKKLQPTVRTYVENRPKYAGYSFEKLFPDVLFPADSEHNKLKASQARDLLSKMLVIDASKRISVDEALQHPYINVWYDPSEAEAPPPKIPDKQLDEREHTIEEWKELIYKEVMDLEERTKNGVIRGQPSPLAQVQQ
Chain of JNK1/JNK2 (Mus musculus) (Q9WTU6 whole entry, looked up): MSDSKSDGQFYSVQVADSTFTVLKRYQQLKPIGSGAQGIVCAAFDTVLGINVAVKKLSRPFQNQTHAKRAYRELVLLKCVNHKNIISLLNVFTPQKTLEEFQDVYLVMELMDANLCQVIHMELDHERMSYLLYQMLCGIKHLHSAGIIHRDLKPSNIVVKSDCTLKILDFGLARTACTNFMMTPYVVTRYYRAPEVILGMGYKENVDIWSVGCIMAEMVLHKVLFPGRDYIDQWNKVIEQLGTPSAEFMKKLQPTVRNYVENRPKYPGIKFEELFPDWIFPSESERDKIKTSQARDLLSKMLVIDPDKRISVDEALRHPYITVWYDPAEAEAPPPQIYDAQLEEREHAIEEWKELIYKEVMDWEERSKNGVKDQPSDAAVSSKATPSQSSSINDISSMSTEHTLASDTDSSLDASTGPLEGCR
Chain of Transcription factor p65 (Mus musculus) (Q04207 whole entry): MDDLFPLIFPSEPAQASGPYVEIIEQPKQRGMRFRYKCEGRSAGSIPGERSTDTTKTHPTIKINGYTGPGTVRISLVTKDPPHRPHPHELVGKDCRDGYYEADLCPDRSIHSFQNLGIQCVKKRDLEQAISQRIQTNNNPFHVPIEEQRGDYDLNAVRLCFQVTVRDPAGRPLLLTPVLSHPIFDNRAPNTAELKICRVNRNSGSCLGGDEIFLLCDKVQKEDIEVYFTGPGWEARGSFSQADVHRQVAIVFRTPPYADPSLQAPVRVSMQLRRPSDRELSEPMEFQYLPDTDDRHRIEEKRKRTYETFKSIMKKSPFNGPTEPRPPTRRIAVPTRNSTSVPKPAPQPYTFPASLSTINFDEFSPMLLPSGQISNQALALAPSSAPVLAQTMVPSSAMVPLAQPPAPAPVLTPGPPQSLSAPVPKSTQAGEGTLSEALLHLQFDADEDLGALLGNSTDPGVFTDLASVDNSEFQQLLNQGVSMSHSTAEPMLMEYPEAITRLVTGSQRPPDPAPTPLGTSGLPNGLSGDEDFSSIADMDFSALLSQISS

## C=C1C(=O)O[C@@H]2[C@@H]3[C@@]4(C=C[C@@]3(C)[C@]3(C4)C(=O)O[C@@H]4[C@H]5C(C)=CC[C@H]5[C@](C)(O)C[C@H](OC(C)=O)[C@H]43)[C@](C)(O)CC[C@@H]12
RAW264.7 [1]
  IC50: 6.7 µM
  inhibition: Dose-dependent effect
[2]
  viability at 4 h, 40 µM: 83%
RAW264.7 [3]
  fold change (FC): 0.67
[4]
  viability at 4 h, 20 µM: > 80%
[5]
  inhibition: Active
JNK1/JNK2 (Mus musculus)
  fold change (FC): 0.71
  inhibition: Active
Rattus norvegicus
  inhibition: Active
Mus musculus [6]
  inhibition: Active
Mus musculus [7]
  inhibition: Active
RAW264.7 [8]
  fold change (FC): 0.52
RAW264.7 [9]
  fold change (FC): 0.15
RAW264.7 [10]
  fold change (FC): 0.22
RAW264.7 [11]
  fold change (FC): 1.85
RAW264.7 [12]
  fold change (FC): 1.83
RAW264.7 [13]
  fold change (FC): 0.73
RAW264.7 [14]
  fold change (FC): 0.66
RAW264.7 [15]
  fold change (FC): 0.65
RAW264.7 [16]
  fold change (FC): 0.1
